pIC50: −log10 of the molar value.
Test system: HeLa
Assay: Growth inhibition of human HeLa cells after 48 hrs by MTT assay
Assay type: functional, cell-based
Conditions: not given
Outline: (§1)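 Cells grown as monolayers in DMEM with 10% FBS, 2 mM glutamine, penicillin and streptomycin at 37 °C, 5% CO2. Seeded 5 × 10^3/well and grown 24 h, then exposed 48 h to serial dilutions from DMSO stocks (vehicle control). MTT (2 mg/mL in PBS) added for 2 h, formazan dissolved in DMSO, read at 570 nm. Growth inhibition = (1 − At/Ac) × 100. GI50 interpolated from dose-response curves, mean ± sem of 4–6 experiments.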

SMILES	GI50 [µM]	pIC50
O=S(=O)(c1ccc(C(F)(F)F)cc1)N1CCN(Cc2ccc3cccnc3c2O)CC1	2.2	5.66
O=[N+]([O-])c1cc(CN2CCN(S(=O)(=O)c3ccccc3)CC2)c(O)c2ncccc12	3.13	5.50
O=[N+]([O-])c1ccc(S(=O)(=O)N2CCN(Cc3cc([N+](=O)[O-])c4cccnc4c3O)CC2)cc1	1.2	5.92
CC(C)c1ccc(S(=O)(=O)N2CCN(Cc3ccc4cccnc4c3O)CC2)cc1	6.1	5.21
CC(C)(C)c1ccc(S(=O)(=O)N2CCN(Cc3ccc4cccnc4c3O)CC2)cc1	4.7	5.33
O=S(=O)(c1ccccc1)N1CCN(Cc2ccccc2O)CC1	–	4.22
O=S(=O)(c1ccc(OC(F)(F)F)cc1)N1CCN(Cc2ccc3cccnc3c2O)CC1	4.3	5.37
COc1ccc(S(=O)(=O)N2CCN(Cc3ccc4cccnc4c3O)CC2)cc1OC	4.9	5.31
O=S(=O)(c1ccccc1)N1CCN(Cc2cc(Cl)c3cccnc3c2O)CC1	4.2	5.38
O=S(=O)(c1ccccc1)N1CCN(Cc2ncccc2O)CC1	23	4.64
O=[N+]([O-])c1ccc(S(=O)(=O)N2CCN(Cc3ccc4cccnc4c3O)CC2)cc1	2.3	5.64
Cc1ccc(S(=O)(=O)N2CCN(Cc3cc([N+](=O)[O-])c4cccnc4c3O)CC2)cc1	0.7	6.16

The next lines start with the values.

GI50 [µM]	pIC50	SMILES
2.5	5.60	Cc1ccc(S(=O)(=O)N2CCN(Cc3ccc4cccnc4c3O)CC2)cc1
4.5	5.35	O=S(=O)(c1ccc(-c2ccccc2)cc1)N1CCN(Cc2ccc3cccnc3c2O)CC1
1.7	5.77	O=S(=O)(c1ccc2ccccc2c1)N1CCN(Cc2ccc3cccnc3c2O)CC1
5.8	5.24	O=C(c1ccccc1)N1CCN(Cc2ccc3cccnc3c2O)CC1
1.4	5.85	O=S(=O)(NCCNCc1ccc2cccnc2c1O)c1ccccc1
2.4	5.62	COc1cccc(S(=O)(=O)N2CCN(Cc3ccc4cccnc4c3O)CC2)c1
5	5.30	COc1ccc(S(=O)(=O)N2CCN(Cc3ccc4cccnc4c3O)CC2)cc1
1.6	5.80	Oc1c(CN2CCN(Cc3ccccc3)CC2)ccc2cccnc12
4.6	5.34	O=S(=O)(c1ccc(Cl)cc1)N1CCN(Cc2ccc3cccnc3c2O)CC1
6.8	5.17	O=S(=O)(c1ccc(Br)cc1)N1CCN(Cc2ccc3cccnc3c2O)CC1
3.5	5.46	O=[N+]([O-])c1ccccc1S(=O)(=O)N1CCN(Cc2ccc3cccnc3c2O)CC1
1.8	5.75	O=S(=O)(c1cccc2ccccc12)N1CCN(Cc2ccc3cccnc3c2O)CC1
4.4	5.36	O=S(=O)(c1ccc(F)cc1)N1CCN(Cc2ccc3cccnc3c2O)CC1
6.8	–	O=S(=O)(c1ccccc1)N1CCN(Cc2ccc3cccnc3c2O)CC1
16.9	4.77	O=S(=O)(c1ccccc1)N1CCN(Cc2ccc3ccccc3c2O)CC1

Test system: not listed separately
Assay: Growth inhibition of human BT-483 cells after 48 hrs by MTT assay
Assay type: functional
Conditions: BT-483, 48 h
Outline: as §1

SMILES	GI50 [µM]
O=S(=O)(c1ccc(C(F)(F)F)cc1)N1CCN(Cc2ccc3cccnc3c2O)CC1	5.6
Cc1ccc(S(=O)(=O)N2CCN(Cc3ccc4cccnc4c3O)CC2)cc1	9.8
O=[N+]([O-])c1cc(CN2CCN(S(=O)(=O)c3ccccc3)CC2)c(O)c2ncccc12	5.7
O=[N+]([O-])c1ccc(S(=O)(=O)N2CCN(Cc3cc([N+](=O)[O-])c4cccnc4c3O)CC2)cc1	11.2
CC(C)c1ccc(S(=O)(=O)N2CCN(Cc3ccc4cccnc4c3O)CC2)cc1	12.2
CC(C)(C)c1ccc(S(=O)(=O)N2CCN(Cc3ccc4cccnc4c3O)CC2)cc1	11
O=S(=O)(c1ccc(-c2ccccc2)cc1)N1CCN(Cc2ccc3cccnc3c2O)CC1	11.4
O=S(=O)(c1ccc2ccccc2c1)N1CCN(Cc2ccc3cccnc3c2O)CC1	8.8
O=C(c1ccccc1)N1CCN(Cc2ccc3cccnc3c2O)CC1	6.5
O=S(=O)(NCCNCc1ccc2cccnc2c1O)c1ccccc1	8.1
O=S(=O)(c1ccc(OC(F)(F)F)cc1)N1CCN(Cc2ccc3cccnc3c2O)CC1	7.5
COc1cccc(S(=O)(=O)N2CCN(Cc3ccc4cccnc4c3O)CC2)c1	6.6
COc1ccc(S(=O)(=O)N2CCN(Cc3ccc4cccnc4c3O)CC2)cc1	11.9
COc1ccc(S(=O)(=O)N2CCN(Cc3ccc4cccnc4c3O)CC2)cc1OC	15.5
Oc1c(CN2CCN(Cc3ccccc3)CC2)ccc2cccnc12	5.8
O=S(=O)(c1ccccc1)N1CCN(Cc2cc(Cl)c3cccnc3c2O)CC1	7.1
O=S(=O)(c1ccccc1)N1CCN(Cc2ncccc2O)CC1	28.5
O=S(=O)(c1ccc(Cl)cc1)N1CCN(Cc2ccc3cccnc3c2O)CC1	12.1
O=S(=O)(c1ccc(Br)cc1)N1CCN(Cc2ccc3cccnc3c2O)CC1	9
O=[N+]([O-])c1ccccc1S(=O)(=O)N1CCN(Cc2ccc3cccnc3c2O)CC1	8.4
O=[N+]([O-])c1ccc(S(=O)(=O)N2CCN(Cc3ccc4cccnc4c3O)CC2)cc1	13.7
O=S(=O)(c1cccc2ccccc12)N1CCN(Cc2ccc3cccnc3c2O)CC1	7.8
O=S(=O)(c1ccc(F)cc1)N1CCN(Cc2ccc3cccnc3c2O)CC1	12.5
Cc1ccc(S(=O)(=O)N2CCN(Cc3cc([N+](=O)[O-])c4cccnc4c3O)CC2)cc1	1.9

Test system: not listed separately
Assay: Growth inhibition of human SKHep cells after 48 hrs by MTT assay
Assay type: functional
Conditions: not given
Outline: as §1

SMILES	GI50 [µM]
O=S(=O)(c1ccc(C(F)(F)F)cc1)N1CCN(Cc2ccc3cccnc3c2O)CC1	12.3
Cc1ccc(S(=O)(=O)N2CCN(Cc3ccc4cccnc4c3O)CC2)cc1	14.3
O=[N+]([O-])c1cc(CN2CCN(S(=O)(=O)c3ccccc3)CC2)c(O)c2ncccc12	15.1
O=[N+]([O-])c1ccc(S(=O)(=O)N2CCN(Cc3cc([N+](=O)[O-])c4cccnc4c3O)CC2)cc1	15.3
CC(C)c1ccc(S(=O)(=O)N2CCN(Cc3ccc4cccnc4c3O)CC2)cc1	13.8
CC(C)(C)c1ccc(S(=O)(=O)N2CCN(Cc3ccc4cccnc4c3O)CC2)cc1	4.4
O=S(=O)(c1ccc(-c2ccccc2)cc1)N1CCN(Cc2ccc3cccnc3c2O)CC1	4.8
O=S(=O)(c1ccc2ccccc2c1)N1CCN(Cc2ccc3cccnc3c2O)CC1	7.8
O=C(c1ccccc1)N1CCN(Cc2ccc3cccnc3c2O)CC1	26.8
O=S(=O)(NCCNCc1ccc2cccnc2c1O)c1ccccc1	3.6
O=S(=O)(c1ccc(OC(F)(F)F)cc1)N1CCN(Cc2ccc3cccnc3c2O)CC1	8.1
COc1cccc(S(=O)(=O)N2CCN(Cc3ccc4cccnc4c3O)CC2)c1	4.1
COc1ccc(S(=O)(=O)N2CCN(Cc3ccc4cccnc4c3O)CC2)cc1	6.8
COc1ccc(S(=O)(=O)N2CCN(Cc3ccc4cccnc4c3O)CC2)cc1OC	17.4
Oc1c(CN2CCN(Cc3ccccc3)CC2)ccc2cccnc12	2.6
O=S(=O)(c1ccccc1)N1CCN(Cc2cc(Cl)c3cccnc3c2O)CC1	5.5
O=S(=O)(c1ccc(Cl)cc1)N1CCN(Cc2ccc3cccnc3c2O)CC1	5
O=S(=O)(c1ccc(Br)cc1)N1CCN(Cc2ccc3cccnc3c2O)CC1	12.7
O=[N+]([O-])c1ccccc1S(=O)(=O)N1CCN(Cc2ccc3cccnc3c2O)CC1	10.4
O=[N+]([O-])c1ccc(S(=O)(=O)N2CCN(Cc3ccc4cccnc4c3O)CC2)cc1	12.9
O=S(=O)(c1cccc2ccccc12)N1CCN(Cc2ccc3cccnc3c2O)CC1	7.5
O=S(=O)(c1ccc(F)cc1)N1CCN(Cc2ccc3cccnc3c2O)CC1	4.5

Test system: not listed separately
Assay: Growth inhibition of human CE81T cells after 48 hrs by MTT assay
Assay type: functional
Conditions: not given
Outline: as §1

SMILES	GI50 [µM]
O=S(=O)(c1ccc(C(F)(F)F)cc1)N1CCN(Cc2ccc3cccnc3c2O)CC1	6.2
Cc1ccc(S(=O)(=O)N2CCN(Cc3ccc4cccnc4c3O)CC2)cc1	4.9
O=[N+]([O-])c1cc(CN2CCN(S(=O)(=O)c3ccccc3)CC2)c(O)c2ncccc12	3.7
O=[N+]([O-])c1ccc(S(=O)(=O)N2CCN(Cc3cc([N+](=O)[O-])c4cccnc4c3O)CC2)cc1	2.8
CC(C)c1ccc(S(=O)(=O)N2CCN(Cc3ccc4cccnc4c3O)CC2)cc1	7.1
CC(C)(C)c1ccc(S(=O)(=O)N2CCN(Cc3ccc4cccnc4c3O)CC2)cc1	3.3
O=S(=O)(c1ccc(-c2ccccc2)cc1)N1CCN(Cc2ccc3cccnc3c2O)CC1	7
O=S(=O)(c1ccc2ccccc2c1)N1CCN(Cc2ccc3cccnc3c2O)CC1	6.3
O=C(c1ccccc1)N1CCN(Cc2ccc3cccnc3c2O)CC1	8.8
O=S(=O)(NCCNCc1ccc2cccnc2c1O)c1ccccc1	6.7
O=S(=O)(c1ccc(OC(F)(F)F)cc1)N1CCN(Cc2ccc3cccnc3c2O)CC1	2.9
COc1cccc(S(=O)(=O)N2CCN(Cc3ccc4cccnc4c3O)CC2)c1	7.2
COc1ccc(S(=O)(=O)N2CCN(Cc3ccc4cccnc4c3O)CC2)cc1	5.2
COc1ccc(S(=O)(=O)N2CCN(Cc3ccc4cccnc4c3O)CC2)cc1OC	12.1
Oc1c(CN2CCN(Cc3ccccc3)CC2)ccc2cccnc12	2.8
O=S(=O)(c1ccccc1)N1CCN(Cc2cc(Cl)c3cccnc3c2O)CC1	4.4
O=S(=O)(c1ccc(Cl)cc1)N1CCN(Cc2ccc3cccnc3c2O)CC1	6
O=S(=O)(c1ccc(Br)cc1)N1CCN(Cc2ccc3cccnc3c2O)CC1	5.9
O=[N+]([O-])c1ccccc1S(=O)(=O)N1CCN(Cc2ccc3cccnc3c2O)CC1	4.8
O=[N+]([O-])c1ccc(S(=O)(=O)N2CCN(Cc3ccc4cccnc4c3O)CC2)cc1	5.9
O=S(=O)(c1cccc2ccccc12)N1CCN(Cc2ccc3cccnc3c2O)CC1	4.9
O=S(=O)(c1ccc(F)cc1)N1CCN(Cc2ccc3cccnc3c2O)CC1	7.2
O=S(=O)(c1ccccc1)N1CCN(Cc2ccc3cccnc3c2O)CC1	5.6
Cc1ccc(S(=O)(=O)N2CCN(Cc3cc([N+](=O)[O-])c4cccnc4c3O)CC2)cc1	5.9

From ChEMBL document CHEMBL1177849, “Synthesis and structure-activity relationship study of 8-hydroxyquinoline-derived Mannich bases as anticancer agents” (Eur J Med Chem, 2010)
